Data reported in ChEMBL document CHEMBL4219132, “Sulfamic acid promoted one-pot synthesis of phenanthrene fused-dihydrodibenzo-quinolinones: Anticancer activity, tubulin polymerization inhibition and apoptosis inducing studies” (Bioorg Med Chem, 2018).

Tests used:
Type in all cases: functional, cell-based
DU-145 = assay: Cytotoxicity against human DU145 cells assessed as cell growth inhibition after 48 hrs by MTT assay; details: DU-145, 48 h
In short: (§1)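 MTT assay. Cells were seeded at 1×10^4 per well in their medium with 10% FBS and allowed 24 h at 37 °C. Compound diluted in medium was added alongside a vehicle control and left for 48 h. MTT (0.5 mg/mL) was then added for 4 h, formazan dissolved in DMSO, and absorbance read at 570 nm. IC50 is the concentration inhibiting 50% of cells.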

A549 = assay: Cytotoxicity against human A549 cells assessed as cell growth inhibition after 48 hrs by MTT assay; details: A549, 48 h; in short: as §1
PC-3 = assay: Cytotoxicity against human PC3 cells assessed as cell growth inhibition after 48 hrs by MTT assay; details: PC-3, 48 h; in short: as §1
HT-29 = assay: Cytotoxicity against human HT-29 cells assessed as cell growth inhibition after 48 hrs by MTT assay; details: HT-29, 48 h; in short: as §1
HCT-116 = assay: Cytotoxicity against human HCT116 cells assessed as cell growth inhibition after 48 hrs by MTT assay; details: HCT-116, 48 h; in short: as §1
MCF7 = assay: Cytotoxicity against human MCF7 cells assessed as cell growth inhibition after 48 hrs by MTT assay; details: MCF7, 48 h; in short: as §1

SMILES | IC50 (DU-145) [µM] | IC50 (A549) [µM] | IC50 (PC-3) [µM] | IC50 (HT-29) [µM] | IC50 (HCT-116) [µM] | IC50 (MCF7) [µM]
COc1cc2c3c(c4cc(OC)c(OC)cc4c2cc1OC)C(c1ccc(F)cc1)CC(=O)N3 (stereo unspecified) | 11.1 | 6.29 | 19.9 | 17.4 | 16.2 | 12.2
COc1cc2c3c(c4cc(OC)c(OC)cc4c2cc1OC)C(c1cccc2ccccc12)CC(=O)N3 (stereo unspecified) | 16.1 | 14.7 | – | 18.4 | 17.2 | > 20
COc1cc2c3c(c4cc(OC)c(OC)cc4c2cc1OC)C(c1ccc(Br)cc1)CC(=O)N3 (stereo unspecified) | > 20 | 7.16 | > 20 | 15.5 | 16.5 | > 20
COc1cc([C@@H]2c3cc4c(cc3[C@@H](O[C@@H]3O[C@@H]5CO[C@@H](C)O[C@H]5[C@H](O)[C@H]3O)[C@H]3COC(=O)[C@H]23)OCO4)cc(OC)c1O [ETOPOSIDE] | 2.13 | 3.25 | 5.4 | – | 2.6 | 2.03
COc1ccc(C2CC(=O)Nc3c2c2cc(OC)c(OC)cc2c2cc(OC)c(OC)cc32)cc1OC (stereo unspecified) | 13.1 | 4.09 | > 20 | 12.2 | 8.12 | > 20
COc1cc2c3c(c4cc(OC)c(OC)cc4c2cc1OC)C(c1cccs1)CC(=O)N3 (stereo unspecified) | > 20 | 8.5 | > 20 | 18.9 | 13.8 | > 20
COc1cc2c3c(c4cc(OC)c(OC)cc4c2cc1OC)C(c1cccc(C(F)(F)F)c1)CC(=O)N3 (stereo unspecified) | 6.19 | 5.03 | 18.5 | 18.7 | 15.4 | > 20
COc1cc2c3c(c4cc(OC)c(OC)cc4c2cc1OC)C(c1ccccc1)CC(=O)N3 (stereo unspecified) | 18.8 | > 20 | > 20 | > 20 | > 20 | > 20
COc1cc2c3c(c4cc(OC)c(OC)cc4c2cc1OC)C(c1ccc2c(c1)OCCO2)CC(=O)N3 (stereo unspecified) | > 20 | 7.95 | 18.4 | > 20 | > 20 | > 20
COc1cc2c3c(c4cc(OC)c(OC)cc4c2cc1OC)C(c1sccc1C)CC(=O)N3 (stereo unspecified) | 19.6 | 15.4 | > 20 | > 20 | > 20 | > 20
COc1cc2c3c(c4cc(OC)c(OC)cc4c2cc1OC)C(c1ccc(O)c(O)c1)CC(=O)N3 (stereo unspecified) | > 20 | 11.6 | 19.8 | 10.3 | 12.6 | > 20
COc1cccc(C2CC(=O)Nc3c2c2cc(OC)c(OC)cc2c2cc(OC)c(OC)cc32)c1 (stereo unspecified) | 18.9 | > 20 | > 20 | > 20 | > 20 | > 20
COc1cc2c3c(c4cc(OC)c(OC)cc4c2cc1OC)C(c1ccc(Cl)cc1)CC(=O)N3 (stereo unspecified) | 19 | 6.49 | > 20 | 13.8 | 14.2 | > 20
COc1cc2c3c(c4cc(OC)c(OC)cc4c2cc1OC)C(c1ccc(F)c(F)c1)CC(=O)N3 (stereo unspecified) | > 20 | 7.78 | > 20 | 17.9 | 13.4 | > 20
COc1cc2c3c(c4cc(OC)c(OC)cc4c2cc1OC)C(c1ccc(C)cc1)CC(=O)N3 (stereo unspecified) | 16.9 | 16.7 | > 20 | > 20 | > 20 | > 20
COc1cc2c3c(c4cc(OC)c(OC)cc4c2cc1OC)C(c1ccc(C(C)C)cc1)CC(=O)N3 (stereo unspecified) | 18.2 | 8.84 | > 20 | 16 | > 20 | > 20
COc1ccc(C2CC(=O)Nc3c2c2cc(OC)c(OC)cc2c2cc(OC)c(OC)cc32)cc1 (stereo unspecified) | 17 | 8.94 | 19.1 | 16.7 | > 20 | > 20
COc1cc2c3c(c4cc(OC)c(OC)cc4c2cc1OC)C(c1cccc(Br)c1)CC(=O)N3 (stereo unspecified) | 18.5 | > 20 | > 20 | > 20 | > 20 | > 20
